Source: PubChem
Many of the other results were omitted from the sample, so hits are more common in it than they were.
hDAT+cocaine = changed human dopamine transporter uptake under cocaine IC80; LLC-PK1 hDAT cells, [14C]-dopamine uptake with cocaine IC80; actives deviate in either direction; B-score at 10 µM; actives 1.3% (n = 110,000); AID 449768;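 active = Z score or B-score, a plate-position-corrected score, falls beyond the plate's 99.7% confidence bounds, in either direction; inactive = both scores lie inside the 99.7% bounds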;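 also: scored against the spread of the other compound wells on the same plate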
Target sequence (Q01959 whole entry, looked up): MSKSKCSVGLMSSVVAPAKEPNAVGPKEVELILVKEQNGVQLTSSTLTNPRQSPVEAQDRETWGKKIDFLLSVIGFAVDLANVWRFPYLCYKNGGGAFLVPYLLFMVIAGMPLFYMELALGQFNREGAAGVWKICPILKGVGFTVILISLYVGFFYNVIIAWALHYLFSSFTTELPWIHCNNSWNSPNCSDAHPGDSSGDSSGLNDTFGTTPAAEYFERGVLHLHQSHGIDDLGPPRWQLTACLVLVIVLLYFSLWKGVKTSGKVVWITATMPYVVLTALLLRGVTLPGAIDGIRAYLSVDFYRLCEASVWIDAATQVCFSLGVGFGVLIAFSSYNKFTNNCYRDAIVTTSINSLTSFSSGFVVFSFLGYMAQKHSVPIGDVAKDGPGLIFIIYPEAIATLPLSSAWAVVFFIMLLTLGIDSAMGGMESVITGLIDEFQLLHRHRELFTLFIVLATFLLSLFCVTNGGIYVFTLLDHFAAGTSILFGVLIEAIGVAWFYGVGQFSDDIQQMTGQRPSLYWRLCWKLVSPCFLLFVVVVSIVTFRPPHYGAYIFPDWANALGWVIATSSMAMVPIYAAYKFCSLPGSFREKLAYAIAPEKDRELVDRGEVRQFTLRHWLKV
AP ELISA ortho = orthogonal test for alternative complement pathway inhibitors; Human serum alternative complement pathway, LPS-coated ELISA, C3 deposition; tested in compound mixtures; inhibition, % at 5 µM; actives 0.08% (n = 62,000);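 active = inhibition above 30% in each of the two pooled mixtures holding the compound, so the lower value exceeds 30%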;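 also: 0% = serum in Mg-EGTA without compound and 100% = EDTA serum blank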
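Assay system: human serum alternative complement pathway, C3 deposition on LPS-coated wells; Dosing: 5 µM per compound in ten-compound mixtures; Detection: Anti-C3 ELISA, OD 450 nm; Buffer or medium: Mg2+-EGTA GVB++ buffer containing human serum at 1:15 dilution; Timing: 1 h at 37 °C; Replication: two different pools per compound.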
D1 allo mod = D1 dopamine receptor (human) allosteric modulation; B-score at 10 µM; P21728; HEK293 D1, CRE-luciferase, dopamine EC30 potentiation; actives deviate in either direction; AID 641; actives 5.9% (n = 58,000);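 active = luminescence count or its row- and column-corrected plate score outside the 99.7% band of the plate's sample wells, on either side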
MMP13 inh = blocks human MMP13 activity. P45452. MMP-13 fTHP FRET cleavage, Mca fluorescence. inhibition, % at 4 µM. actives 0.07% (n = 65,000);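 active = inhibition above the mean of compound-free control plate wells plus 3 SD, cut at about 14% in these data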;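 also: 0% = DMSO wells and 100% = wells with reference MMP-13 inhibitor after basal subtraction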
Calb biofilm kill = kills Candida albicans biofilms; C. albicans biofilm + clotrimazole, Alamar Blue; inhibition, % at 6 µM; actives 0.14% (n = 85,000); AID 834;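 active = inhibition above 20%; inactive = inhibition below 20%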;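 also: preformed 24 hr biofilms exposed to compound for 48 hr; 0% = biofilm without compound and 100% = blank killed by clotrimazole plus chlorhexidine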
D1 mod confirm = confirmation of human D1 dopamine receptor allosteric modulators. luminescence at 10 µM. actives 88% (n = 2,200). HEK293 D1 CRE-luciferase, dopamine EC30 potentiation; active compounds read high. shares compounds with D1 allo mod;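 active = luminescence in either of two replicates above the same-plate mean plus 3 SD of the low-dose dopamine control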
D1 ag no DA = D1 (human) signaling in absence of dopamine; shares compounds with D1 allo mod; actives 0.8% (n = 1,900); HEK293 D1 CRE-luciferase, luminescence, no dopamine; active compounds read high; luminescence at 10 µM; in the data active = luminescence above about 3900
Isoprot counter = isoproterenol response counter-screen activity for D1 modulators | shares compounds with D1 allo mod | HEK293 D1 CRE-luciferase, isoproterenol EC30 counter-screen; active compounds read high | luminescence at 10 µM | actives 63% (n = 2,200);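 active = luminescence in either replicate above plate mean of wells with a partly effective reference agonist dose plus 3 SD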;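 also: isoproterenol raises cAMP through native beta-adrenoceptor Gs so signal bypasses D1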
Active calls of the source: *; x = no result shown.

SMILES	hDAT+cocaine	AP ELISA ortho	D1 allo mod	MMP13 inh	Calb biofilm kill	D1 mod confirm	D1 ag no DA	Isoprot counter
O=C(C1CCCCC1)N1CCC(c2nc3c(nnn3Cc3ccccc3Cl)c(=O)[nH]2)CC1	x	10	1.8	-8	6	x	x	x
CN(C)c1ccc2c(c1)OC(N)=C(C#N)C2c1cccc(F)c1 (stereo unspecified)	-2.1	17	8.8*	5	3	14124*	x	4592*
COC(C[C@@H]1O[C@@H]1[C@H](O)COCc1ccccc1)OC	-0.16	x	x	x	x	x	x	x
CCCCCn1c(SCCOCC)nc2c1c(=O)[nH]c(=O)n2C	-0.062	1	9.6*	-9	9	20192*	1580	5400*
O=C(NCc1cccnc1)c1cccc2c1C(=O)N(C1CCCCC1)C2	x	9	21*	3	4	25588*	1508	6184*
Cc1cc(Nc2ccc(F)c(Cl)c2)n2ncnc2n1	-0.34	22	4.3*	4	8	8188*	1652	3716*
Cc1cccc(-n2ncc3c(N4CCOCC4)ncnc32)c1	-0.42	19	x	5	-2	x	x	x
CCN1CCCC1CNC(=O)C(=O)Nc1ccccc1OC (stereo unspecified)	-0.077	x	x	x	x	x	x	x
O=C1C2CC=CCC2C(=O)N1c1n[nH]c(-c2ccccc2)n1 (stereo unspecified)	-0.075	x	x	x	-4	x	x	x
CCn1c2ccccc2c2nnc(SCc3ccc(C(=O)OC)o3)nc21	0.48	8	5.6*	0	4	9356*	1384	4312*
CC(C)NC(=O)CSc1nc(Cc2cccs2)nc2ccccc12	-0.83	x	x	x	x	x	x	x
O=C(CSc1ncn[nH]1)Nc1ccccc1Sc1ccc(Cl)cc1	-0.57	x	x	x	5	x	x	x
CCO[C@H]1OC(C(=O)O)=C[C@@H](c2coc3ccccc3c2=O)[C@@H]1CCCO	0.28	x	x	x	x	x	x	x
C/C=C/C=C\C(=O)Nc1cccc(C2=NOC3(C2)C[C@@H](C(N)=O)N(C(=O)c2cc([N+](=O)[O-])cc([N+](=O)[O-])c2C)C3)c1 (stereo partly specified)	-1.1	x	x	x	x	x	x	x
COc1ccc(N2CCCn3c2nc2c3c(=O)n(Cc3ccccc3F)c(=O)n2C)c(OC)c1	-0.53	10	-0.61	-5	6	x	x	x
CCOC(=O)/C=C1\NC(C)(C)Cc2cc(OC)c(OC)cc21	0.74	x	x	x	6	x	x	x
Cn1c(=O)c2c(nc(SCCCC#N)n2Cc2ccccc2F)n(C)c1=O	0.049	10	5.2*	-12	-7	15976*	1696	3228
Nc1nc(Cl)nc2c1ncn2[C@@H]1O[C@H](CO)[C@@H](O)[C@H]1O	-0.57	20	24*	-7	10	16252*	5660*	11320*
C=CCn1c(=S)[nH]c2nc3c(cc2c1=O)CCCC3	15*	x	6*	-32	10	13488*	1592	3104
Cc1ccc(Nc2nc(N)nc(CN3CCN(C(=O)c4ccco4)CC3)n2)cc1Cl	2.4	22	5.4*	-2	9	12072*	1624	3084*
CCCN(CCC)C(=O)Cn1c(=O)n(CCCCC(=O)NC2CCCC2)c(=O)c2ccccc21	-0.69	8	-0.23	2	1	x	x	x
Cc1nc(CSc2nnc3scc(-c4ccc(Cl)cc4)n23)cs1	0.18	-3	13*	1	5	18280*	x	3640*
CCOc1cc(C2C(C(=O)OC)=C(C)N=C3SCCC(=O)N32)ccc1OC(C)=O (stereo unspecified)	-1.2	8	5.1*	-1	4	6516*	x	2496*
Cc1cc(NC(=O)Cn2c(C)nc3ccccc3c2=O)ccc1Br	-0.76	x	x	x	10	x	x	x
CC(=O)C(C)Oc1ccc2c3c(c(=O)oc2c1)CCCCC3 (stereo unspecified)	-0.042	-4	1.5	-280	7	x	x	x
SMILES	hDAT+cocaine	AP ELISA ortho	D1 allo mod	MMP13 inh	Calb biofilm kill	D1 mod confirm	D1 ag no DA	Isoprot counter
CCOC(=O)c1sc2ccc(S(=O)(=O)N3CCOCC3)cc2c1N	-0.99	3	6.7*	-3	6	5484	x	2888*
O=C(CNC(=O)c1ccc(Oc2ccccc2)cc1)OC1CCCCC1=O (stereo unspecified)	0.35	x	x	x	x	x	x	x
Brc1ccc(-c2nnc3ccc(N4CCN(c5ccccc5)CC4)nn23)cc1	-0.057	7	0.25	7	x	x	x	x
CSc1nc(-c2ccco2)nn1S(=O)(=O)c1ccc(C)cc1	-0.54	21	6.5*	4	10	11872*	x	2704*
Cc1nn(CC#N)c(=O)n1-c1cccc(F)c1	0.89	x	x	x	4	x	x	x
Cc1cc(C)nc(N2CCCC(C(=O)NCC(c3ccccc3)c3ccccc3)C2)n1 (stereo unspecified)	1.2	x	x	x	6	x	x	x
O=C(O)C(O)c1ccccc1 (stereo unspecified)	-0.058	x	x	x	x	x	x	x
CCCc1nc2scc(-c3ccccc3)c2c(=O)n1N	0.19	20	6*	-3	x	8892*	1584	2476
NC(=O)CC(NC(=O)Cc1cccc2ccccc12)c1ccc(NC2CCCCCCC2)c([N+](=O)[O-])c1 (stereo unspecified)	-0.73	x	x	x	x	x	x	x
CCCCc1ccc(NS(=O)(=O)c2cccs2)cc1	1.7	x	x	x	1	x	x	x
CNCc1ccccc1OCC(=O)Nc1ccccc1OC	0.43	x	x	x	1	x	x	x
CCOC(=O)c1sc(N)nc1-c1ccccc1	-0.11	30	12*	-2	15	13660*	1536	3220*
COc1ccc(-c2nnc(SCc3ccccc3F)o2)cc1OC	-1	11	12*	-2	1	22288*	1720	4708*
O=C(/C=C1\NCC2c3ccccc3CCN2C1=O)c1ccccc1 (stereo unspecified)	-0.15	x	x	x	x	x	x	x
COc1ccc(-c2noc(CSc3nnc(CCc4ccccc4)n3-c3ccccc3)n2)cc1OC	2.4	6	7.2*	1	4	10480*	1584	3456*
N#Cc1cc2c(nc1SCC(=O)Nc1sc3c(c1C#N)CCC3)CCCCC2	-1.5	0	6*	-1	8	10448*	1704	3236*
CCCCc1cc2c(c(NC(C)=O)n1)c(=O)oc1ccccc12	-0.44	0	15*	-7	4	14552*	1312	3356*
c1ccc(N2OCC3Cn4c(nc5ccccc54)C32)cc1 (stereo unspecified)	-0.31	x	x	x	x	x	x	x
COc1cccc(N2CC(O)=C(c3nc4ccccc4c(=O)[nH]3)C2=N)c1	0.26	9	x	-72	6	x	x	x
CSc1nnc(-c2sc3cc(C(F)(F)F)cnc3c2-c2ccccc2)n1C	-0.15	x	x	x	-5	x	x	x
CCS(=O)(=O)n1nc(-c2ccc(Cl)cc2)nc1SC	-0.26	x	x	x	6	x	x	x
Cc1nc2ccc(NC(=O)Cc3ccsc3)cc2s1	0.18	x	x	x	5	x	x	x
CCOc1ccc(OCC)c(NC(=O)CC2Oc3ccc(C)cc3NC2=O)c1 (stereo unspecified)	-1.4	4	2.7*	0	8	6392	1720	2672
N#CCSc1nc2c(cc1C#N)CCCCCC2	-0.94	x	7.9*	-77	4	11156*	1660	3504*
COC(=O)c1ccccc1NC(=O)c1ccc2c(c1)OCCO2	0.78	19	3.9*	4	-1	11420*	1512	2824
